Laboratory results from ChEMBL document CHEMBL1139419, “Quantitative structure-activity relationship studies on nitrofuranyl anti-tubercular agents” (2008).
Values after ≈ are worked out from the molar mass of the structure shown.

Test system: Mycobacterium tuberculosis
Assay: Antitubercular activity against Mycobacterium tuberculosis H37Rv assessed as drug level causing 90% growth inhibition after 7 days by microbroth dilution method
Assay type: functional
Settings: for MIC: Mycobacterium tuberculosis, H37Rv, 168 h
In short: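 Two-fold serial dilutions in 7H9 broth with 10% albumin-dextrose complex and 0.05% (v/v) Tween80, in round-bottom microtiter plates, with final concentrations starting at 200 μg/mL. Equal volume of H37Rv broth inoculum added. Incubated aerobically at 37°C for 7 days and read visually. MIC taken as the lowest concentration inhibiting 90% of growth relative to the no-drug control.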

Structure (SMILES) | -logMIC | MIC
O=C(NCc1ccc(N2CCN(Cc3ccccc3)CC2)cc1)c1ccc([N+](=O)[O-])o1 | 2.4296 | 1.56 µg/mL (≈ 3.71 µM)
O=C(NCc1ccc(N2CCS(=O)(=O)CC2)cc1)c1ccc([N+](=O)[O-])o1 | 0.8801 | 50 µg/mL (≈ 132 µM)
O=C(NCc1ccc(N2CCCN(Cc3ccccc3)CC2)cc1)c1ccc([N+](=O)[O-])o1 | 3.0309 | 0.4 µg/mL (≈ 0.921 µM)
CC(C)(C)OC(=O)N1CCN(c2ccc(CNC(=O)c3ccc([N+](=O)[O-])o3)cn2)CC1 | 5.7318 | 0.0008 µg/mL (≈ 0.00185 µM)
CCOC(=O)N1CCN(c2ccc(CNC(=O)c3ccc([N+](=O)[O-])o3)cc2)CC1 | 4.8123 | 0.0062 µg/mL (≈ 0.0154 µM)
O=C(NCc1ccco1)c1ccc([N+](=O)[O-])o1 | 1.5774 | 6.25 µg/mL (≈ 26.5 µM)
CN1CCN(c2ccc3c(c2)CCN(C(=O)c2ccc([N+](=O)[O-])o2)C3)CC1 | 3.8697 | 0.05 µg/mL (≈ 0.135 µM)
O=C(NCc1ccc(C(F)(F)F)cc1)c1ccc([N+](=O)[O-])o1 | 3.7983 | 0.05 µg/mL (≈ 0.159 µM)
O=C(c1ccc([N+](=O)[O-])o1)N1CCC(Oc2ccc(OC(F)(F)F)cc2)CC1 | 5.6993 | 0.0008 µg/mL (≈ 0.002 µM)
NC1CCN(c2ccc(CNC(=O)c3ccc([N+](=O)[O-])o3)cc2)C1 (configuration not stated) | 2.6172 | 0.8 µg/mL (≈ 2.42 µM)
COC(=O)NC(=O)c1ccc([N+](=O)[O-])o1 | 2.7286 | 0.4 µg/mL (≈ 1.87 µM)
